Assay outcomes as filed in PubChem.
An excerpt weighted towards active compounds, which were near 3.5% of everything screened.
RGS4 pot: potentiators or activators of RGS4. B-score at 10 µM. AID 463111. HEK293 M3R/inducible RGS4, carbachol calcium flux Fluo4; active compounds read low. hit rate 0.92% among 310,000;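 active = B-score of the integrated calcium signal more than 4 SD below the library mean, with starting fluorescence not abnormally high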;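 note: negative B-score means reduced calcium response which marks RGS4 activation or potentiation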
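test system = HEK293 cells with stable M3R and inducible RGS4 | schedule = recording 10 s baseline at 1 Hz, 100 s post-agonist | technique = Fluo4-AM (2 µM) calcium-flux fluorescence, kinetic read | measure = Agonist-evoked peak-minus-minimum fluorescence over baseline, integrated ratio, B score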
RGS4 inh: human RGS4 inhibition. P49798. B-score at 10 µM. HEK293 M3R/RGS4 inducible, Fluo-4 calcium flux; active compounds read high; triggered by carbachol at its EC20. hit rate 0.45% among 310,000;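 active = B-score, a plate-corrected calcium signal, over three deviations above library mean, with baseline fluorescence within five deviations of library mean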;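 note: RGS4 expression induced by doxycycline in cells with stable M3 receptor; B-score is computed from the integrated fluorescence ratio over baseline after carbachol; higher B-score means a larger calcium signal and so more RGS4 inhibition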
Target sequence (P49798 whole entry, looked up): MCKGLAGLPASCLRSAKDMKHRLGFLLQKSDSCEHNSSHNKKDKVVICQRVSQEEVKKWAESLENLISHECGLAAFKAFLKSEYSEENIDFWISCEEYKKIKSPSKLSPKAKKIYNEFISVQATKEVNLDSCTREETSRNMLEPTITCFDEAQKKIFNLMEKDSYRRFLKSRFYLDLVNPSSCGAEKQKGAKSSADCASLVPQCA
MrgX1 ag: activates human MrgX1 receptor signaling | B-score at 10 µM | MrgX1-HEK293 cells, Fluo-4 calcium fluorescence, agonist mode; active compounds read high | hit rate 0.44% among 310,000 | Q96LB2;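 active = calcium response B-score plate-corrected fluorescence ratio at least 3 library SD, with starting fluorescence B-score inside 5 SD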
Target sequence (Q96LB2 whole entry, looked up): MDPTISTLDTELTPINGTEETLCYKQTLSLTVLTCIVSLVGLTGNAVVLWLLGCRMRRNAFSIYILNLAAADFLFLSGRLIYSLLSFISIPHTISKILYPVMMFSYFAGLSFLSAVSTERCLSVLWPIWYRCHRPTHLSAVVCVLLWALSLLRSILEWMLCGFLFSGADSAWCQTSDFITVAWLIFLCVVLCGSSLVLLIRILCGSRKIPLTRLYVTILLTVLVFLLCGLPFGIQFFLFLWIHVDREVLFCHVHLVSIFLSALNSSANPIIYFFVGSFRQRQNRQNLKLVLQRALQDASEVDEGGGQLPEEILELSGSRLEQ
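Assay system: MrgX1-expressing HEK293 cells / Amount: fifteen thousand cells per well / Doses: test compound in the initial addition of three / Timing: cells plated overnight, dye loaded 0.5 h 37 °C, 0.5 h room temperature / Technique: kinetic calcium dye fluorescence, Fluo-4 NW / Control set: positive and negative controls per plate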
MrgX1 PAM: allosterically activates human MrgX1 receptor signaling | hit rate 0.63% among 310,000 | AID 588675 | Q96LB2 | B-score at 10 µM | MrgX1-HEK293, Fluo-4 calcium flux, FDSS; active compounds read high;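 active = plate-corrected calcium response at least 3 library SD above typical, normal starting fluorescence, not activating the receptor alone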;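 note: compound read alongside a low EC10 to EC30 dose of BAM8-22 agonist; peak minus trough fluorescence over baseline measured at the second addition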
MrgX1 antagonist: blocks BAM8-22 activation of human MrgX1 receptor. MRGX1-HEK293 calcium flux, Fluo-4, BAM8-22 antagonism; active compounds read low. B-score at 10 µM. hit rate 1.3% among 310,000;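 active = calcium-response B-score plate-corrected more than 3 library SD below zero, starting fluorescence within 5 deviations, no agonist response on first addition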;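 note: peak minus trough fluorescence over baseline after final BAM8-22 challenge near maximal dose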
Hits are given with their value; i = inactive; nt = not tested or not shown.

SMILES	RGS4 pot	RGS4 inh	MrgX1 ag	MrgX1 PAM	MrgX1 antagonist
COc1ccc(CC(=O)Nc2ccccc2N2CCOCC2)cc1OC	i	i	i	i	i
CCn1c(=O)c(C(=O)NNC(=O)c2ccc(Cl)cc2Cl)c(O)c2ccccc21	-7.8	i	69	i	i
COc1ccc(CC(=O)NC(=S)NNC(=O)COc2c(C)cccc2C)cc1	i	i	27.3	i	i
CC1CCCCN1S(=O)(=O)c1ccc2c(c1)C(C)(C)C(=O)N2C (stereo not given)	i	i	i	i	i
Cc1[nH]c2ccccc2c1C(O)CN1CCC2(CC1)OCCO2 (stereo not given)	i	i	i	i	i
CC1(c2nnc(-c3ccc(Cl)cc3)o2)CC(c2cccc(Cl)c2)=NO1 (stereo not given)	i	i	i	i	-5.9
CCN(CC)CCOC(=O)c1ccc(NC(=O)C2(c3ccccc3)CCCC2)cc1	-7.37	i	i	i	i
Cc1c(CCOC(=O)CC23CC4CC(CC(C)(C4)C2)C3)sc[n+]1CC(=O)c1ccccc1	i	i	i	i	i
COCc1ccc(C(=O)NC2CCCc3c2cnn3-c2ccc(C)c(C)c2)o1 (stereo not given)	i	i	i	i	i
N#Cc1nc(-c2ccc(F)cc2)oc1NCc1ccccc1	i	i	i	i	i
Cc1ccc(OCC(=O)NNC(=S)NC(=O)c2cccs2)c(C)c1	-8.96	i	34.7	i	i
CCOc1cc(CNCCSc2nnnn2C)cc(Br)c1OCc1ccccc1F	i	i	i	i	-4.7
CNC[C@H](Cc1ccccc1)NC[C@@H](Cc1cccc2ccccc12)NCCc1ccc(C)cc1	-8.2	i	i	i	i
Clc1ccc(OCCN2CCOCC2)cc1	i	i	i	i	i
Cc1ccc(-c2nc(Nc3cccc(C)c3)sc2CC(=O)O)cc1	i	i	i	i	i
COc1ccc(/C=C/C(=O)c2ccc(Cl)cc2)c(OC)c1	i	i	i	i	-4.9
Cc1c(-n2cc(C(=O)c3cc(Cl)ccc3O)cc(C#N)c2=O)c(=O)n(-c2ccccc2)n1C	i	i	i	7.8	i
CCCn1c(=O)c(C(=O)NCCc2ccc(OC)cc2)c(O)c2ccccc21	i	i	i	7	i
COc1ccc(C(=O)COC(=O)CCNS(=O)(=O)c2ccccc2)cc1Br	i	i	i	i	-5.6
C=CCSC1=C(C#N)C2(CCCCC2)C(C#N)C(=O)N1 (stereo not given)	i	i	i	i	-7.7
COc1cc(F)c(S(=O)(=O)N2CCOc3ccccc32)cc1OC	i	i	i	i	i
Oc1ccc(/C=C/c2cnccn2)cc1	i	i	i	i	i
CC(Oc1ccc(Cl)cc1Cl)c1nc(-c2ccc(NC(=O)c3ccncc3)cc2)no1 (stereo not given)	i	i	i	i	-5.2
COc1ccc(C(=O)NC(=S)NNC(=O)c2cccc(C)c2)cc1	-8.4	i	102	i	i
O=C(COc1ccc(Cl)cc1Cl)NCCCCc1ccccc1	i	i	i	i	i
SMILES	RGS4 pot	RGS4 inh	MrgX1 ag	MrgX1 PAM	MrgX1 antagonist
COc1cc(/C=C2/C(=O)NN(c3ccc(Cl)cc3)C2=O)cc(Br)c1O	i	i	33	i	i
Nc1nc(CSc2nc3ccccc3s2)nc(N2CCCCC2)n1	i	i	i	i	i
COc1ccc(/C=C2/SC(=S)N(NS(=O)(=O)c3ccc(C)cc3)C2=O)cc1	-8.4	i	i	i	-5.2
CCNc1nc(CN2CCCCC2)nc2scc(-c3ccccc3)c12	-7.2	i	i	i	i
CCn1ncc([N+](=O)[O-])c1C(=O)N1CCc2ccccc2C1	i	i	i	i	i
CCOC(=O)C(=O)NNc1ccc(Cl)cc1	i	i	i	i	i
CC1CCN(CCCCOc2ccc(Br)cc2)CC1	-7.4	i	i	i	i
Cc1cc(C(=O)Nc2ncn[nH]2)ccc1[N+](=O)[O-]	i	i	i	i	i
CN(CC(=O)Nc1cccc(F)c1)C(=O)c1cc(-c2ccccc2)nc2ccccc12	i	i	i	i	i
CC(=O)NC(=S)Nc1ccc([N+](=O)[O-])cc1C	i	i	i	i	-8
Cc1cc(C)c2c(c1)C(=O)/C(=C/c1ccc(C(=O)O)cc1)CC2	i	i	i	16.4	i
CC1(C)Cc2c(C#N)c(NCc3ccco3)nc(-c3ccco3)c2CO1	i	i	i	i	i
CCc1ccc(NC(=O)C(=O)NCC2CCCN2S(=O)(=O)c2cccs2)cc1 (stereo not given)	i	i	i	i	i
COc1cc(/C=C/C(=O)Nc2cccc(S(=O)(=O)NC3=NCCCCC3)c2)ccc1OCC#N	i	i	i	i	i
COc1cccc(Nc2c([N+](=O)[O-])cncc2[N+](=O)[O-])c1	i	i	31.1	i	i
COc1ccc(C2=NN(C(=O)C(O)c3ccccc3)C(O)(C(F)(F)F)C2)cc1 (stereo not given)	i	i	29	i	i
COc1ccc(C(=O)NC(=S)NNC(=O)c2ccccc2C)cc1	i	i	62	i	i
CC1OC(O[C@H]2CC[C@]3(C)C4C=C[C@]56OC[C@@]7(CC[C@@H](C)[C@H](C)C75)[C@H](O)C[C@@]6(C)[C@]4(C)CC[C@H]3C2(C)C)C(OC2OC(CO)C(O)C(O)C2OC2OCC(O)C(O)C2O)C(O)C1O (stereo not given in full)	-7.5	i	nt	nt	nt
O=C(Nc1cccc(F)c1)c1cc(S(=O)(=O)N2CCOCC2)cs1	i	i	i	i	i
CC(=O)c1ccc(NC(=O)c2cc(C)nc3ccccc23)cc1	i	i	i	i	i
CCOC(=O)CNC(=O)N1CCCC(N(C)CCc2ccccc2)C1 (stereo not given)	i	i	i	i	i
CCCN(Cc1ccc(N(CC)CC)cc1)CC1CC1	-7.1	i	i	i	i
CN1C(=O)/C(=C/c2ccccc2OCc2cccc(F)c2)N(C)C1=S	-9.9	i	i	i	i
Cc1ccc2nc(C)cc(C(=O)Nc3nccs3)c2c1	i	i	i	i	i
Cc1cccc(C)c1N1CCN(C(=O)Cn2cncn2)CC1	i	i	i	i	i
NC1=NC[C@@H](Cc2ccc(O)cc2)N1CCc1cc(C(F)(F)F)cc(C(F)(F)F)c1	i	i	i	i	i
COC(=O)C1(CC2CC(c3cccc(Br)c3)=NO2)CCN(C(=O)OC(C)(C)C)CC1 (stereo not given)	i	i	i	i	i
